# Test results as given in ChEMBL document CHEMBL3286187, “Synthesis, antibacterial and antitubercular activities of benzimidazole bearing substituted 2-pyridone motifs” (Eur J Med Chem, 2014).
# Columns and labels:
# [1] = system: Escherichia coli; assay: Antimicrobial activity against Escherichia coli MTCC-443 after 24 hrs by broth dilution method; type: functional; settings: MTCC-443, 24 h
# Outline: (§1)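 NCCLS broth dilution in Mueller Hinton broth with 2% DMSO as vehicle. Primary screen at 1000, 500 and 250 µg/mL; actives retested at 200 to 6.25 µg/mL. Inoculum 10⁶ CFU/mL, set by turbidity. Incubated 24 h at 37 °C; growth read visually and spectrophotometrically. MIC is the lowest concentration arresting growth. Chloramphenicol was the positive control; DMSO and water were negative controls.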
# [2] = system: Pseudomonas aeruginosa; assay: Antimicrobial activity against Pseudomonas aeruginosa MTCC-1688 after 24 hrs by broth dilution method; type: functional; settings: MTCC-1688, 24 h; outline: as §1
# [3] = system: Staphylococcus aureus; assay: Antimicrobial activity against Staphylococcus aureus MTCC-96 after 24 hrs by broth dilution method; type: functional; settings: MTCC-96, 24 h; outline: as §1
# [4] = system: Streptococcus pyogenes; assay: Antimicrobial activity against Streptococcus pyogenes MTCC-442 after 24 hrs by broth dilution method; type: functional; settings: MTCC-442, 24 h; outline: as §1
# [5] = system: Mycobacterium tuberculosis; assay: Antitubercular activity against Mycobacterium tuberculosis H37Rv ATCC 27294 after 5 to 8 days by BACTEC 12B method; type: functional
# [6] = system: Vero; assay: Cytotoxicity against african green monkey Vero cells after 72 hrs by MTS-PMS method; type: cell-based; settings: Chlorocebus sabaeus
# Outline: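 Vero cells in DMEM with 10% FBS at 37 °C, 5% CO2, diluted to 10^6 cells/mL. Threefold serial dilutions gave final […] to 0.12 µg/mL with 1% DMSO. Incubated 72 h, washed with HBSS, then MTS-PMS (100:20) added for 3 h; absorbance read at 490 nm. Triplicate wells, assay repeated three times. Controls set as 100% viability; IC50 taken as 50% growth inhibition.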
# [7] = system: Staphylococcus aureus; assay: Antimicrobial activity against methicillin-resistant Staphylococcus aureus ATCC 43300 after 24 hrs by broth dilution method; type: functional; settings: ATCC 43300, 24 h
# Outline: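 Broth dilution per NCCLS in Mueller Hinton broth; compounds in 2% DMSO, 1000 µg/mL stock; primary screen 1000, 500, 250 µg/mL, then secondary dilutions 200 to 6.25 µg/mL. Inoculum 10⁶ CFU/mL by turbidity; 24 h at 37 °C, growth read visually and spectrophotometrically. MIC = lowest concentration arresting growth. DMSO/water negative control; chloramphenicol positive control.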
# [8] = system: Staphylococcus aureus; assay: Ratio of ciprofloxacin MIC to compound MIC for methicillin-resistant Staphylococcus aureus ATCC 43300 after 24 hrs by broth dilution method; type: functional
# [9] = system: Staphylococcus aureus; assay: Ratio of chloramphenicol MIC to compound MIC for methicillin-resistant Staphylococcus aureus ATCC 43300 after 24 hrs by broth dilution method; type: functional
Compound,MIC [1] [µg/mL],MIC [2] [µg/mL],MIC [3] [µg/mL],MIC [4] [µg/mL],MIC [5] [µg/mL],IC50 [6] [µg/mL],MIC [7] [µg/mL],Ratio [8],Ratio [9]
C/C(=N\n1c(/N=C/c2cccc(O)c2)c(C#N)c(-c2ccc([N+](=O)[O-])cc2)c(C#N)c1=O)c1nc2ccccc2[nH]1,500,250,100,500,30.2,17,–,–,–
C/C(=N\n1c(N)c(C#N)c(-c2ccc([N+](=O)[O-])cc2)c(C#N)c1=O)c1nc2ccccc2[nH]1,500,500,500,500,> 39.4,–,–,–,–
O=C(O)c1cn(C2CC2)c2cc(N3CCNCC3)c(F)cc2c1=O [CIPROFLOXACIN],25,–,50,50,–,–,–,–,–
C/C(=N\n1c(/N=C/c2ccc([N+](=O)[O-])cc2)c(C#N)c(-c2ccc([N+](=O)[O-])cc2)c(C#N)c1=O)c1nc2ccccc2[nH]1,1000,1000,500,500,32.2,16.1,–,–,–
O=C(N[C@H](CO)[C@H](O)c1ccc([N+](=O)[O-])cc1)C(Cl)Cl [CHLORAMPHENICOL],50,50,50,50,–,–,50,–,–
C/C(=N\NC(=O)CC#N)c1nc2ccccc2[nH]1,> 1000,> 1000,1000,1000,> 39.4,–,–,–,–
C/C(=N\n1c(/N=C/c2ccc(C)cc2)c(C#N)c(-c2ccc([N+](=O)[O-])cc2)c(C#N)c1=O)c1nc2ccccc2[nH]1,250,250,250,125,6.28,> 39.4,–,–,–
C/C(=N\n1c(/N=C/c2ccc(F)cc2)c(C#N)c(-c2ccc([N+](=O)[O-])cc2)c(C#N)c1=O)c1nc2ccccc2[nH]1,250,250,250,100,27.1,24.8,–,–,–
C/C(=N\n1c(/N=C/c2cccc(C)c2)c(C#N)c(-c2ccc([N+](=O)[O-])cc2)c(C#N)c1=O)c1nc2ccccc2[nH]1,100,100,100,100,2.07,> 39.4,–,–,–
C/C(=N\n1c(/N=C/c2ccccc2)c(C#N)c(-c2ccc([N+](=O)[O-])cc2)c(C#N)c1=O)c1nc2ccccc2[nH]1,500,500,500,500,35.2,17.6,–,–,–
COc1cccc(/C=N/c2c(C#N)c(-c3ccc([N+](=O)[O-])cc3)c(C#N)c(=O)n2/N=C(\C)c2nc3ccccc3[nH]2)c1,250,500,100,250,18,24.2,–,–,–
C/C(=N\n1c(/N=C/c2ccc(Cl)cc2)c(C#N)c(-c2ccc([N+](=O)[O-])cc2)c(C#N)c1=O)c1nc2ccccc2[nH]1,100,100,62.5,50,1.79,> 39.4,–,–,–
C/C(=N\n1c(/N=C/c2cccc([N+](=O)[O-])c2)c(C#N)c(-c2ccc([N+](=O)[O-])cc2)c(C#N)c1=O)c1nc2ccccc2[nH]1,250,500,250,500,28.3,27.6,–,–,–
COc1ccc(/C=N/c2c(C#N)c(-c3ccc([N+](=O)[O-])cc3)c(C#N)c(=O)n2/N=C(\C)c2nc3ccccc3[nH]2)cc1,500,500,250,250,23.5,25.4,–,–,–
C/C(=N\n1c(/N=C/c2cccc(F)c2)c(C#N)c(-c2ccc([N+](=O)[O-])cc2)c(C#N)c1=O)c1nc2ccccc2[nH]1,100,250,100,125,25.4,23.6,–,–,–
C/C(=N\n1c(/N=C/c2ccc(Br)cc2)c(C#N)c(-c2ccc([N+](=O)[O-])cc2)c(C#N)c1=O)c1nc2ccccc2[nH]1,50,50,25,50,13.8,> 39.4,6.25,4,8
NNC(=O)c1ccncc1 [ISONIAZID],–,–,–,–,0.24,–,–,–,–
C/C(=N\n1c(/N=C/c2ccccc2C)c(C#N)c(-c2ccc([N+](=O)[O-])cc2)c(C#N)c1=O)c1nc2ccccc2[nH]1,250,250,125,100,9.17,34.5,–,–,–
C/C(=N\n1c(/N=C/c2ccc(O)cc2)c(C#N)c(-c2ccc([N+](=O)[O-])cc2)c(C#N)c1=O)c1nc2ccccc2[nH]1,250,500,500,250,30.9,13.7,–,–,–
C/C(=N\n1c(/N=C/c2ccccc2Cl)c(C#N)c(-c2ccc([N+](=O)[O-])cc2)c(C#N)c1=O)c1nc2ccccc2[nH]1,100,125,50,62.5,2.65,> 39.4,–,–,–
C/C(=N\n1c(/N=C/c2ccccc2O)c(C#N)c(-c2ccc([N+](=O)[O-])cc2)c(C#N)c1=O)c1nc2ccccc2[nH]1,500,500,500,250,31.6,19.8,–,–,–
C/C(=N\n1c(/N=C/c2cccc(Cl)c2)c(C#N)c(-c2ccc([N+](=O)[O-])cc2)c(C#N)c1=O)c1nc2ccccc2[nH]1,50,62.5,25,50,0.85,> 39.4,> 50,–,–
C/C(=N\n1c(/N=C/c2cccc(Br)c2)c(C#N)c(-c2ccc([N+](=O)[O-])cc2)c(C#N)c1=O)c1nc2ccccc2[nH]1,25,25,12.5,25,10.3,> 39.4,12.5,2,4
